These results are taken from ChEMBL document CHEMBL1150693, “Structures of new dammarane-type Triterpene Saponins from the flower buds of Panax notoginseng and hepatoprotective effects of principal Ginseng Saponins” (2003).

Common to all, as to format: functional
Common to all, as to conditions: route intraperitoneal

In assay [1] the test system is Mus musculus. In words: Hepatoprotective activity against D-galactosamine/LPS-induced liver injury in ddY mouse assessed as inhibition of serum aspartate transaminase level at 100 mg/kg, ip administered 1 hr before D-galactosamine/LPS challenge by Reitman-Frankel method. An outline of the steps:
(§1)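 Male ddY mice (about 25-27 g) fasted 20 h; liver injury induced by i.p. D-GalN (350 mg/kg) plus LPS (10 µg/kg, Salmonella enteritidis) in saline. Test sample given i.p. 1 h before challenge. Blood taken from infraorbital venous plexus 10 h after D-GalN/LPS; sALT and sAST measured by Reitman-Frankel method (Karmen units). Mean ± SEM; one-way ANOVA with Dunnett's test.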

Assay [2] concerns Mus musculus. Kind of assay: Hepatoprotective activity against D-galactosamine/LPS-induced liver injury in ddY mouse assessed as inhibition of serum alanine transaminase level at 100 mg/kg, ip administered 1 hr before D-galactosamine/LPS challenge by Reitman-Frankel method. The method in brief:
as §1

Assay [3] deals with Mus musculus. In words: Hepatoprotective activity against D-galactosamine/LPS-induced liver injury in ddY mouse assessed as inhibition of serum alanine transaminase level at 20 mg/kg, ip administered 1 hr before D-galactosamine/LPS challenge by Reitman-Frankel method. The method in brief:
(§2)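 Male ddY mice (about 25-27 g) fasted 20 h; liver injury induced by ip D-GalN (350 mg/kg) plus LPS (10 µg/kg, Salmonella enteritidis) in saline. Sample given ip 1 h before D-GalN/LPS. Blood drawn from infraorbital venous plexus 10 h after challenge; sALT and sAST measured by Reitman-Frankel kit, in Karmen units; % inhibition reported. Means ± SEM; one-way ANOVA with Dunnett's test.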

Assay [4] concerns Mus musculus. In words: Hepatoprotective activity against D-galactosamine/LPS-induced liver injury in ddY mouse assessed as inhibition of serum aspartate transaminase level at 20 mg/kg, ip administered 1 hr before D-galactosamine/LPS challenge by Reitman-Frankel method. The method in brief: as §2
The test system of assay [5] is Mus musculus. Kind of assay: Hepatoprotective activity against D-galactosamine/LPS-induced liver injury in ddY mouse assessed as inhibition of serum alanine transaminase level at 50 mg/kg, ip administered 1 hr before D-galactosamine/LPS challenge by Reitman-Frankel method. The method in brief:
as §1

Assay [6] has as its system Mus musculus. Kind of assay: Hepatoprotective activity against D-galactosamine/LPS-induced liver injury in ddY mouse assessed as inhibition of serum aspartate transaminase level at 50 mg/kg, ip administered 1 hr before D-galactosamine/LPS challenge by Reitman-Frankel method. The method in brief:
as §1

With `CC(C)=CCC[C@](C)(O[C@@H]1O[C@H](CO)[C@@H](O)[C@H](O)[C@H]1O)[C@H]1CC[C@]2(C)[C@@H]1[C@H](O)C[C@@H]1[C@@]3(C)CC[C@H](O)C(C)(C)[C@@H]3[C@@H](O[C@@H]3O[C@H](CO)[C@@H](O)[C@H](O)[C@H]3O[C@@H]3OC[C@@H](O)[C@H](O)[C@H]3O)C[C@]12C` [NOTOGINSENOSIDE R1], the inhibition in vivo (in general, the drop in the measured response relative to a control, in per cent) at 100 mg/kg was 89% with Mus musculus [1] and 87% in the assay with Mus musculus [2].

Regarding `CC(C)=CCC[C@](C)(O[C@@H]1O[C@H](CO[C@@H]2O[C@H](CO)[C@@H](O)[C@H](O)[C@H]2O)[C@@H](O)[C@H](O)[C@H]1O)[C@H]1CC[C@]2(C)[C@@H]1[C@H](O)C[C@@H]1[C@@]3(C)CC[C@H](O)C(C)(C)[C@@H]3[C@@H](O[C@@H]3O[C@H](CO)[C@@H](O)[C@H](O)[C@H]3O)C[C@]12C` [notoginsenoside-R6], the values for the inhibition in vivo at 100 mg/kg in the assay on Mus musculus [1] and in the assay on Mus musculus [2] were 44% and 32%, respectively.

Consider `CC(C)=CCC[C@](C)(O[C@@H]1O[C@H](CO)[C@@H](O)[C@H](O)[C@H]1O)[C@H]1CC[C@]2(C)[C@@H]1[C@H](O)C[C@@H]1[C@@]3(C)CC[C@H](O[C@@H]4O[C@H](CO)[C@@H](O)[C@H](O)[C@H]4O[C@@H]4O[C@H](CO)[C@@H](O)[C@H](O)[C@H]4O)C(C)(C)[C@@H]3CC[C@]12C` [GINSENOSIDE RD], for which the inhibition in vivo at 100 mg/kg was 93% in the assay on Mus musculus [1] and 97% with Mus musculus [2].

In the case of `CC(C)=CCC[C@](C)(O[C@@H]1O[C@H](CO)[C@@H](O)[C@H](O)[C@H]1O)[C@H]1CC[C@]2(C)[C@@H]1[C@H](O)C[C@@H]1[C@@]3(C)CC[C@H](O)C(C)(C)[C@@H]3[C@@H](O[C@@H]3O[C@H](CO)[C@@H](O)[C@H](O)[C@H]3O)C[C@]12C` [GINSENOSIDE RG1], the inhibition in vivo at 100 mg/kg amounted to 12% with Mus musculus [1] and 30% in the assay on Mus musculus [2].

On to `CC(C)=CCC[C@](C)(O[C@@H]1O[C@H](CO[C@@H]2O[C@H](CO)[C@@H](O)[C@H](O)[C@H]2O)[C@@H](O)[C@H](O)[C@H]1O)[C@H]1CC[C@]2(C)[C@@H]1[C@H](O)C[C@@H]1[C@@]3(C)CC[C@H](O[C@@H]4O[C@H](CO)[C@@H](O)[C@H](O)[C@H]4O)C(C)(C)[C@@H]3CC[C@]12C` [GYPENOSIDE XVII], for which the inhibition in vivo at 100 mg/kg is 91% with Mus musculus [1] and 95% in the assay on Mus musculus [2].

As to `C[C@]12CCC(=O)C=C1CC[C@@H]1[C@@H]2[C@@H](O)C[C@@]2(C)[C@H]1CC[C@]2(O)C(=O)CO` [HYDROCORTISONE], the values for the inhibition in vivo at 20 mg/kg with Mus musculus [3] and in the assay with Mus musculus [4] were 99% and 97%, respectively.

`CC(C)=CCC[C@](C)(O[C@@H]1O[C@H](CO[C@@H]2OC[C@@H](O)[C@H](O)[C@H]2O)[C@@H](O)[C@H](O)[C@H]1O)[C@H]1CC[C@]2(C)[C@@H]1[C@H](O)C[C@@H]1[C@@]3(C)CC[C@H](O[C@@H]4O[C@H](CO)[C@@H](O)[C@H](O)[C@H]4O[C@@H]4O[C@H](CO)[C@@H](O)[C@H](O)[C@H]4O)C(C)(C)[C@@H]3CC[C@]12C` [GINSENOSIDE RB3]: the values for the inhibition in vivo at 100 mg/kg in the assay on Mus musculus [1] and in the assay on Mus musculus [2] were 80% and 91%, respectively. The inhibition in vivo at 50 mg/kg in the assay with Mus musculus [5] worked out at 77%; in the assay on Mus musculus [6], 72%.

With `CC(C)=CCC[C@](C)(O)[C@H]1CC[C@]2(C)[C@@H]1[C@H](O)C[C@@H]1[C@@]3(C)CC[C@H](O)C(C)(C)[C@@H]3[C@@H](O[C@@H]3O[C@H](CO)[C@@H](O)[C@H](O)[C@H]3O)C[C@]12C` [GINSENOSIDE RH1], the figures for the inhibition in vivo at 100 mg/kg in the assay on Mus musculus [1] and with Mus musculus [2] were 90% and 93%, respectively.

For `CC(C)=CCC[C@](C)(O[C@@H]1O[C@H](CO[C@@H]2O[C@@H](CO)[C@H](O)[C@H]2O)[C@@H](O)[C@H](O)[C@H]1O)[C@H]1CC[C@]2(C)[C@@H]1[C@H](O)C[C@@H]1[C@@]3(C)CC[C@H](O[C@@H]4O[C@H](CO)[C@@H](O)[C@H](O)[C@H]4O[C@@H]4O[C@H](CO)[C@@H](O)[C@H](O)[C@H]4O)C(C)(C)[C@@H]3CC[C@]12C` [GINSENOSIDE RC], the figures for the inhibition in vivo at 100 mg/kg with Mus musculus [1] and in the assay on Mus musculus [2] were 87% and 89%, respectively. For the same molecule, the inhibition in vivo at 50 mg/kg was found to be 77% with Mus musculus [5] and 80% with Mus musculus [6].

For `CC(C)=CCC[C@](C)(O[C@@H]1O[C@H](CO[C@@H]2O[C@H](CO)[C@@H](O)[C@H](O)[C@H]2O)[C@@H](O)[C@H](O)[C@H]1O)[C@H]1CC[C@]2(C)[C@@H]1[C@H](O)C[C@@H]1[C@@]3(C)CC[C@H](O[C@@H]4O[C@H](CO)[C@@H](O)[C@H](O)[C@H]4O[C@@H]4O[C@H](CO)[C@@H](O)[C@H](O)[C@H]4O)C(C)(C)[C@@H]3CC[C@]12C` [GINSENOSIDE RB1], the inhibition in vivo at 100 mg/kg in the assay on Mus musculus [1] turned out to be 40%; in the assay on Mus musculus [2], 33%.

For the molecule `CC(C)=CCC[C@](C)(O[C@@H]1O[C@H](CO)[C@@H](O)[C@H](O)[C@H]1O)[C@H]1CC[C@]2(C)[C@@H]1[C@H](O)C[C@@H]1[C@@]3(C)CC[C@H](O)C(C)(C)[C@@H]3[C@@H](O[C@@H]3O[C@H](CO)[C@@H](O)[C@H](O)[C@H]3O[C@@H]3O[C@H](CO)[C@@H](O)[C@H](O)[C@H]3O)C[C@]12C`, the inhibition in vivo at 100 mg/kg with Mus musculus [1] is 40%; in the assay on Mus musculus [2], 34%.

In the case of `CC(C)=CCC[C@](C)(O[C@@H]1O[C@H](CO)[C@@H](O)[C@H](O)[C@H]1O)[C@H]1CC[C@]2(C)[C@@H]1[C@H](O)C[C@@H]1[C@@]3(C)CC[C@H](O)C(C)(C)[C@@H]3[C@@H](O[C@@H]3O[C@H](CO)[C@@H](O)[C@H](O)[C@H]3O[C@@H]3O[C@@H](C)[C@H](O)[C@@H](O)[C@H]3O)C[C@]12C` [GINSENOSIDE RE], the inhibition in vivo at 100 mg/kg with Mus musculus [1] amounted to 90%; in the assay on Mus musculus [2] it was 92%.
